# Data reported in ChEMBL document CHEMBL5653623 (J Pharmacol Exp Ther, 2015).
# Activity calls are given as the source filed them. No cut-off for these calls is given here.
# How the values were obtained:
# [1] = biological target: Mitogen-activated protein kinase kinase kinase 14 (Homo sapiens, UniProt Q99558); assay: Inhibition of MAP3K14 (unknown origin)
# [2] = biological target: T1, Dual specificity protein kinase TTK (Homo sapiens, UniProt P33981); assay: Inhibition of TTK (unknown origin)
# T1 sequence (P33981 whole entry): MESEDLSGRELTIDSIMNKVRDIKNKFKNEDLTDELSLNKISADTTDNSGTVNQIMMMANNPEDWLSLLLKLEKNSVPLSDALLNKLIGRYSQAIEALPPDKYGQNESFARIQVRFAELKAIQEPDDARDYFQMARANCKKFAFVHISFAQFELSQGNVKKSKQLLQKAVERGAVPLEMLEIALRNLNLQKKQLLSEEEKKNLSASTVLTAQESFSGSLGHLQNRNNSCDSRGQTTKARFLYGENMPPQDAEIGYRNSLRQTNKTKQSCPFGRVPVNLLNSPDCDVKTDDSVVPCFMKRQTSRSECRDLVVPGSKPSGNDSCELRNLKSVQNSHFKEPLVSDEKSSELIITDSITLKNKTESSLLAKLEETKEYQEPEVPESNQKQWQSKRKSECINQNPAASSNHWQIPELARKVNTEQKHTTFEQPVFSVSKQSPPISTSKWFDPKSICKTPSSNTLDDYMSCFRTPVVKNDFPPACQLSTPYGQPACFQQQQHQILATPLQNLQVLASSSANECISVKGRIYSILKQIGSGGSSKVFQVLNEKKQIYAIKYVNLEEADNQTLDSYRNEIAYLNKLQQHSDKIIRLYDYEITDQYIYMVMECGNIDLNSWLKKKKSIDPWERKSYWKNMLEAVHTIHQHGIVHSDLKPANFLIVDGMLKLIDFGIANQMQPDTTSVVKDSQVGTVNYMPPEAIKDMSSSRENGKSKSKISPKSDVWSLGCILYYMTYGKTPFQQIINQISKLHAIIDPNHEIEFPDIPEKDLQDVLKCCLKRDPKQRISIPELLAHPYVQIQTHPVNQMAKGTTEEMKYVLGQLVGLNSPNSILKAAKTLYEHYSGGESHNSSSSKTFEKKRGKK
# [3] = biological target: Sodium-dependent noradrenaline transporter (Homo sapiens, UniProt P23975); assay: Inhibition of norepinephrine transporter (unknown origin)
# Sodium-dependent noradrenaline transporter, sequence (P23975 whole entry): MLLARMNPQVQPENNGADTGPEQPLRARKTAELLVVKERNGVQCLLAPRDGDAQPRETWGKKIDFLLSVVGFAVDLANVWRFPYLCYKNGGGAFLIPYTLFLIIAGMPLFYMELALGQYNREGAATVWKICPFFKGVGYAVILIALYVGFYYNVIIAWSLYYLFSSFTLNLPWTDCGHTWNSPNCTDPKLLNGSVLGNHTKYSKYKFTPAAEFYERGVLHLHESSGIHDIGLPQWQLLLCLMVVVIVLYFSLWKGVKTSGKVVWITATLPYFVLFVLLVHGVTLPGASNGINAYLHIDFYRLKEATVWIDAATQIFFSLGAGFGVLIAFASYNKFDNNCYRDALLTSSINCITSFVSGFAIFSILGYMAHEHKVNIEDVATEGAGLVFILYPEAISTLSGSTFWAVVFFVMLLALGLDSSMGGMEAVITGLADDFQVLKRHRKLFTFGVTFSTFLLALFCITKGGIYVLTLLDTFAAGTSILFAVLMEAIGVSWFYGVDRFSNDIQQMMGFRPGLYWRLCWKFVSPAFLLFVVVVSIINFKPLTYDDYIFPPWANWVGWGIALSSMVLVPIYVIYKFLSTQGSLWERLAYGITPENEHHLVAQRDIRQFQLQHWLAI
# In short: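 Radioligand binding selectivity screen was run at 10 μM, mean of three determinations. Where inhibition exceeded 50%, full concentration-displacement curves were run in triplicate and IC50 was obtained by nonlinear least-squares regression.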
# [4] = Cmax in C57Bl/6 mouse at 2 mg/kg, iv measured after 480 mins by LC-MS/MS analysis; format: ADME, organism-based; details: in vivo
# In short: (§1)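 Male C57Bl/6 mice (20-25 g) given a single IV dose (2 mg/kg) or oral dose (10 mg/kg). Blood was sampled at 5, 15, 30, 60, 120, 240, 360 and 480 min and plasma prepared by centrifugation. Plasma drug levels were measured by LC/MS/MS. Values are mean (CV%), N=3.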
# [5] = Cmax in C57Bl/6 mouse at 10 mg/kg, po measured after 480 mins by LC-MS/MS analysis; format: ADME, organism-based; details: in vivo; in short: as §1
# [6] = Tmax in C57Bl/6 mouse at 10 mg/kg, po measured after 480 mins by LC-MS/MS analysis; format: ADME, organism-based; details: in vivo; in short: as §1
# [7] = Unbound brain concentration in C57Bl/6 mouse at 1 mg/kg, po administered for 1 hr; format: ADME, organism-based; details: in vivo
# [8] = biological target: Leucine-rich repeat serine/threonine-protein kinase 2 (Mus musculus) (UniProt Q5S006); assay: In vivo inhibition of LRRK2 in C57Bl/6 mouse brain assessed as reduction in pSer935 LRRK2 at 10 to 120 mg/kg administered for 11 days and measured for 8 to 24 hrs by Western blotting analysis; format: functional, organism-based; details: dose 10-120 mg/kg, time 11.0 day
# Leucine-rich repeat serine/threonine-protein kinase 2 (Mus musculus), sequence (Q5S006 whole entry): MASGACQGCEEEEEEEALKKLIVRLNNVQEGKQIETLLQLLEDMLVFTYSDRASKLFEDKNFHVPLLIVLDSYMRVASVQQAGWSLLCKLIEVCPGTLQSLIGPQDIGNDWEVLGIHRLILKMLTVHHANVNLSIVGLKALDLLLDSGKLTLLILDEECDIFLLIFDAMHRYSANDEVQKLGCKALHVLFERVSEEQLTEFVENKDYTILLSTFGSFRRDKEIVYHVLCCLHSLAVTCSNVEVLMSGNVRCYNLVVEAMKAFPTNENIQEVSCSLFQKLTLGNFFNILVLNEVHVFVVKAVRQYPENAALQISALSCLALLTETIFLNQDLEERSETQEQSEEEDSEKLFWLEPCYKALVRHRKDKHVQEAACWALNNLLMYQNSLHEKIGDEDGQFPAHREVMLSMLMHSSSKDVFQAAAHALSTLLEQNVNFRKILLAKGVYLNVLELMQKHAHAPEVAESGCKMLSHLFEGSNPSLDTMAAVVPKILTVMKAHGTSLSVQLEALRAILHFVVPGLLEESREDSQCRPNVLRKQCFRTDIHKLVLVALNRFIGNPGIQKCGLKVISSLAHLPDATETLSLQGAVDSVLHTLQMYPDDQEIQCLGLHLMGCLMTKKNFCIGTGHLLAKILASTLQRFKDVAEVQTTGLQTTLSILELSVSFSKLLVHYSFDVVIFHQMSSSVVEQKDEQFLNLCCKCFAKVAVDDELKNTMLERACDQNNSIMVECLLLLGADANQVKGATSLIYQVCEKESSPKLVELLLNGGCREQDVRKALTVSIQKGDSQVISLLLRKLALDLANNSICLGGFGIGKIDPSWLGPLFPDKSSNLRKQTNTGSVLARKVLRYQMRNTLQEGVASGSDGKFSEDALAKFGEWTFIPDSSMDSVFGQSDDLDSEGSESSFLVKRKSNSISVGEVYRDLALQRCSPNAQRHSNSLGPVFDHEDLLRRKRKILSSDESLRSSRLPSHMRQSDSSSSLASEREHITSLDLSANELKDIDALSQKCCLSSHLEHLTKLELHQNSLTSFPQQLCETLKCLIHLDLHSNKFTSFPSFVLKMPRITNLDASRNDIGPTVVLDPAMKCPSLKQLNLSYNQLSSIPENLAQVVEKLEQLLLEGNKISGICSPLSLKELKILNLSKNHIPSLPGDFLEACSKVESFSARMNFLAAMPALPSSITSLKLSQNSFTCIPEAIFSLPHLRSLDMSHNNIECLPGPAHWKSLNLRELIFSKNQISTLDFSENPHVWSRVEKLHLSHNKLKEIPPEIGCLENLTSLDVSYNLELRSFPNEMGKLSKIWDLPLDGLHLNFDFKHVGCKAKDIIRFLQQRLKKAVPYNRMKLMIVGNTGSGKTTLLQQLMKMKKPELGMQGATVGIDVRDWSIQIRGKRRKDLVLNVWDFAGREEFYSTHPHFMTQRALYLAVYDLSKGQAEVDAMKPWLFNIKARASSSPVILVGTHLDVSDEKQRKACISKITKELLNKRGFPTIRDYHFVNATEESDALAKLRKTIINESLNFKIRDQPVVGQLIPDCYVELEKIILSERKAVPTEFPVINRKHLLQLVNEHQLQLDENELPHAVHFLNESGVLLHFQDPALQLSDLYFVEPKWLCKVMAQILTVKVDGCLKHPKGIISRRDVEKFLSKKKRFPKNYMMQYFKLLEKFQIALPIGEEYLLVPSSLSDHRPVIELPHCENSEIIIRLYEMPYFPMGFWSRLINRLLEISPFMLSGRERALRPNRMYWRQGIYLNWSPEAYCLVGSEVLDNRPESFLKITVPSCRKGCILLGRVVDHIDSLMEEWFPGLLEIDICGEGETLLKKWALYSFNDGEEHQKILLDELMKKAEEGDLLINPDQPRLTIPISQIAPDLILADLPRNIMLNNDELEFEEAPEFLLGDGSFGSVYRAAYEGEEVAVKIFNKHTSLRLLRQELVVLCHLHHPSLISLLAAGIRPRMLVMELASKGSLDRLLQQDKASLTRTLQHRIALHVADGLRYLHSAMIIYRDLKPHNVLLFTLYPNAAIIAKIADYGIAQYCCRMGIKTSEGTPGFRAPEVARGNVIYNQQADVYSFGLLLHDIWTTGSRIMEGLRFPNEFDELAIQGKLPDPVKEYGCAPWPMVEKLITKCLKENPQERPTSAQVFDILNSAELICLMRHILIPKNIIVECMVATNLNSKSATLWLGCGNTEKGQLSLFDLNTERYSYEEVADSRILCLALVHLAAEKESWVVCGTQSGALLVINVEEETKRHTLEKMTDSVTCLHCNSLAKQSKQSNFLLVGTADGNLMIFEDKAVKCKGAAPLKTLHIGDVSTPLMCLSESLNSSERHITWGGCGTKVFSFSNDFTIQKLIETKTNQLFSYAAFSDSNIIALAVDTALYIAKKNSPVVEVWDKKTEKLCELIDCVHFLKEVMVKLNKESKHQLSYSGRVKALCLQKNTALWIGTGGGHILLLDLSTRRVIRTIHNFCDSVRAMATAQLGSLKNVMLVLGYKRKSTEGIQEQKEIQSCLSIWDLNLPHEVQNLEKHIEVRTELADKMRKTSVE
# In short: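 Male C57Bl/6 mice, singly housed on a reversed light cycle. Fed drug diet targeted to 3, 10, 30, 60 or 120 mg/kg/day (assuming 3 g/day intake), or untreated diet, for 11 days. Killed 4, 8 or 24 h after dark-cycle onset, n = 5 per group. Cortex immunoblotted for pSer935/total LRRK2 and total LRRK2/GAPDH. Total LRRK2 detected with MJFF2 antibody.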
# [9] = biological target: Leucine-rich repeat serine/threonine-protein kinase 2 (Mus musculus) (UniProt Q5S006); assay: In vivo inhibition of LRRK2 in C57Bl/6 mouse kidney assessed as reduction in pSer935 LRRK2 administered for 11 days by Western blotting analysis; format: functional, organism-based; details: time 11.0 day
# In short: (§2)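 Same 11-day in-diet design in male C57Bl/6 mice: 3-120 mg/kg/day or untreated diet, killed 4, 8 or 24 h after dark-cycle onset, n = 5 per group. Kidneys dissected for Western blot of pSer935 and total LRRK2, with total LRRK2 detected by MJFF-2 antibody.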
# [10] = biological target: Leucine-rich repeat serine/threonine-protein kinase 2 (Mus musculus) (UniProt Q5S006); assay: In vivo inhibition of LRRK2 in C57Bl/6 mouse kidney assessed as total LRRK2 protein level administered for 11 days and measured after 4 hrs by Western blotting analysis; format: functional, organism-based; details: dose 3-120 mg/kg, time 11.0 day; in short: as §2
# [11] = Effect on spontaneous locomotor activity in C57Bl/6 mouse assessed as distance traveled administered for 11 days by truScan photo beam activity system analysis; format: toxicity; details: in vivo, 264 h, time 11 day
# In short: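 Male C57Bl/6 mice, singly housed on a reversed 12 h light cycle, were fed diet formulated to give 3, 10, 30, 60 or 120 mg/kg/day (assumes 3 g/day intake) or untreated diet for 11 days. Body weight and food intake were monitored. Spontaneous locomotion and rearing were recorded over 60 min. On day 11, mice were euthanized 4, 8 or 24 h after dark onset and plasma and brain drug levels measured; n = 5 per group.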
# [12] = system: Mus musculus; assay: Effect on food intake in MitoPark mouse at 30 mg/kg administered for 15 weeks; format: functional, organism-based
# In short: (§3)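 MitoPark mice, 5 weeks old, were allocated by baseline 60-min LMA to untreated diet or diet targeting 30 mg/kg/day (reformulated every 3 weeks). Wild-type littermates received vehicle diet. Body weight and food intake were recorded weekly. 60-min LMA (distance, rearing) was run at 8, 11, 14 and 17 weeks of age.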
# [13] = system: Mus musculus; assay: Effect on behavioral phenotype in 8 weeks old MitoPark mouse assessed as rearing behavior at 30 mg/kg/day administered for 3 weeks and measured after 60 mins; format: functional, organism-based; in short: as §3
# [14] = system: Mus musculus; assay: Effect on behavioral phenotype in 11 weeks old MitoPark mouse assessed as decreased locomotor activity at 30 mg/kg/day administered for 6 weeks and measured after 60 mins truScan photo beam activity system analysis; format: functional, organism-based; in short: as §3
# [15] = biological target: Leucine-rich repeat serine/threonine-protein kinase 2 (Mus musculus) (UniProt Q5S006); assay: In vivo inhibition of LRRK2 in 20 weeks old MitoPark mouse kidney assessed as reduction in pSer935 LRRK2 level at 30 mg/kg/day administered for 15 weeks by Western blotting analysis; format: functional, organism-based
# In short: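 MitoPark mice on drug-containing diet targeted to 30 mg/kg/day from 5 weeks of age, with the diet reformulated every 3 weeks to hold the target. Untreated-diet MitoPark and wild-type littermate controls. Killed by CO2 at 20 weeks of age. Lung and kidney taken from 5 mice per group for pSer935 and total LRRK2 immunoblots.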
# Mitogen-activated protein kinase kinase kinase 14, sequence (Q99558 whole entry): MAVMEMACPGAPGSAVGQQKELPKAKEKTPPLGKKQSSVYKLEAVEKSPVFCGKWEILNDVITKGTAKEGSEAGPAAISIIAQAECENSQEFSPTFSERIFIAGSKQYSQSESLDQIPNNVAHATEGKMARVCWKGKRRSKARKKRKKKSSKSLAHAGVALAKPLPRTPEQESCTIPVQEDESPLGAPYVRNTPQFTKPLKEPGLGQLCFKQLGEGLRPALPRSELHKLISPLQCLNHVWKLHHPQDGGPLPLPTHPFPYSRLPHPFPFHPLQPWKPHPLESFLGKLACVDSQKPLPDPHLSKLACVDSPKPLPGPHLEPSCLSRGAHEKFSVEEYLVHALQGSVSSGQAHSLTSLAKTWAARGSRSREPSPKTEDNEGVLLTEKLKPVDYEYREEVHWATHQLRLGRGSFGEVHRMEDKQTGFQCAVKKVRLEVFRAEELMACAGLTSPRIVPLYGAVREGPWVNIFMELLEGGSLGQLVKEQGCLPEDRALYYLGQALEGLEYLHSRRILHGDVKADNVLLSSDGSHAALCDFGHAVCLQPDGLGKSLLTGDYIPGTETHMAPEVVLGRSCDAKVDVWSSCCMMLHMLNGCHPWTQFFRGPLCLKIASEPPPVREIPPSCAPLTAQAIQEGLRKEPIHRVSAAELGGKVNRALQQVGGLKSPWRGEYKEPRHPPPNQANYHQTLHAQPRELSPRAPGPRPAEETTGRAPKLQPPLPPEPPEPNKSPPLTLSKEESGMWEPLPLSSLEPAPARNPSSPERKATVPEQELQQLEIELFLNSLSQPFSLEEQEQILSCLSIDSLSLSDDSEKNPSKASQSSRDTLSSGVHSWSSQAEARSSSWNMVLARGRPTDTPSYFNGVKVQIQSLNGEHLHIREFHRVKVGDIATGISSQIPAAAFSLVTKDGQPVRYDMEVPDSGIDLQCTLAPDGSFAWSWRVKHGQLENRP
compound,measurement,setting,value
C[C@@H]1CN(c2cc(-c3n[nH]c4ccc(OC5(C)CC5)cc34)ncn2)C[C@H](C)O1 [MLi-2],IC50,[1],244 nM
same,IC50,[2],935 nM
same,IC50,[3],3800 nM
same,Cmax,[4],716 nM
same,Cmax,[5],298 nM
same,Tmax,[6],45 min
same,Drug uptake(free),[7],0.6 nM
same,inhibition,[8],Active
same,inhibition,[9],Active
same,inhibition,[10],Dose-Dependent Effect
same,Activity,[11],Non-Toxic
same,Activity,[12],inactive
same,Activity,[13],Active
same,Activity,[14],Active
same,inhibition,[15],Active
